Data from ChEMBL document CHEMBL1687824, “Overexpression of patA and patB, which encode ABC transporters, is associated with fluoroquinolone resistance in clinical isolates of Streptococcus pneumoniae” (2011).
≈ marks a conversion by molar mass, not a printed value.

What was measured:
Format in all cases: functional
Streptococcus pneumoniae [1] = assay: Antibacterial activity against wild type Streptococcus pneumoniae M4 NCTC 7465 type 1 by standardized agar doubling dilution method in presence of 50 uM sodium orthovanadate efflux pump inhibitor
Streptococcus pneumoniae [2] = assay: Antibacterial activity against wild type Streptococcus pneumoniae M3 NCTC 7466 type 2 by standardized agar doubling dilution method in presence of 50 uM sodium orthovanadate efflux pump inhibitor
Procedure, shortened: (§1)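 MIC by agar doubling dilution per BSAC guidelines; strains pregrown in brain heart infusion broth 24 h, 37°C, 5% CO2. MICs measured alone and with efflux pump inhibitors reserpine (20 μg/ml) or sodium orthovanadate (50 μM); synergy defined as ≥2-dilution MIC reduction in presence of inhibitor.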

Streptococcus pneumoniae [3] = assay: Antibacterial activity against Streptococcus pneumoniae M45B overexpressing patA, patB and inactivated patB with single mutation by standardized agar doubling dilution method
Procedure, shortened: (§2)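 MICs were determined by agar doubling dilution following BSAC guidelines, with no efflux inhibitor. Strains were grown in brain heart infusion broth for 24 h at 37°C in 5% CO2. Species identity was confirmed by Gram stain, optochin sensitivity and capsule test. Control strain R6 was tested alongside.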

Streptococcus pneumoniae [4] = assay: Antibacterial activity against Streptococcus pneumoniae M50A overexpressing patA, patB and inactivated patA with single mutation by standardized agar doubling dilution method; procedure, shortened: as §2
Streptococcus pneumoniae [5] = assay: Antibacterial activity against Streptococcus pneumoniae M86A overexpressing patA, patB and inactivated patA with single mutation by standardized agar doubling dilution method; procedure, shortened: as §2
Streptococcus pneumoniae [6] = assay: Antibacterial activity against Streptococcus pneumoniae M310 overexpressing patA, patB and inactivated patB with single mutation by standardized agar doubling dilution method
Procedure, shortened: (§3)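 MICs determined by BSAC standardized agar doubling dilution. Strains were grown in brain heart infusion broth for 24 h at 37°C in 5% CO2. Inhibitor arms had reserpine at 20 μg/ml or sodium orthovanadate at 50 μM in the agar. Mutants were made by transforming magellan2 insertion amplimers into clinical isolates and selecting on spectinomycin 100 mg/liter, with a no-DNA spontaneous-mutation control.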

Streptococcus pneumoniae [7] = assay: Antibacterial activity against fluoroquinolone-resistant Streptococcus pneumoniae M83 FQ-R overexpressing patA, patB by standardized agar doubling dilution method
Procedure, shortened: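 Clinical S. pneumoniae isolates grown in BHI broth 24 h at 37°C in 5% CO2. MICs by agar doubling dilution per BSAC guidelines, alone or with efflux inhibitor reserpine (20 μg/ml) or sodium orthovanadate (50 μM). Synergy defined as ≥2-dilution MIC reduction in presence of inhibitor.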

Streptococcus pneumoniae [8] = assay: Antibacterial activity against Streptococcus pneumoniae M318 overexpressing patA, patB and inactivated patA with single mutation by standardized agar doubling dilution method; procedure, shortened: as §2
Streptococcus pneumoniae [9] = assay: Antibacterial activity against Streptococcus pneumoniae M319 overexpressing patA, patB and inactivated patB with single mutation by standardized agar doubling dilution method; procedure, shortened: as §2
Streptococcus pneumoniae [10] = assay: Antibacterial activity against Streptococcus pneumoniae M302 overexpressing patA, patB and inactivated patA with single mutation by standardized agar doubling dilution method; procedure, shortened: as §3
Streptococcus pneumoniae [11] = assay: Antibacterial activity against Streptococcus pneumoniae M300 overexpressing patA, patB and inactivated patA with single mutation by standardized agar doubling dilution method; procedure, shortened: as §3
Streptococcus pneumoniae [12] = assay: Antibacterial activity against dye-resistant Streptococcus pneumoniae M46 DR overexpressing patA, patB by standardized agar doubling dilution method; procedure, shortened: as §2
Streptococcus pneumoniae [13] = assay: Antibacterial activity against Streptococcus pneumoniae M298 overexpressing patA, patB and inactivated patA with single mutation by standardized agar doubling dilution method in presence of 20 ug/ml reserpine efflux pump inhibitor; procedure, shortened: as §3
Streptococcus pneumoniae [14] = assay: Antibacterial activity against Streptococcus pneumoniae M45B overexpressing patA, patB and inactivated patB with single mutation by standardized agar doubling dilution method in presence of 20 ug/ml reserpine efflux pump inhibitor
Procedure, shortened: (§4)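 MICs were determined by BSAC agar doubling dilution in the presence of reserpine at 20 μg/ml. Strains were grown in BHI broth for 24 h at 37°C in 5% CO2, with R6 as control. Synergy was defined as an MIC drop of ≥2 dilutions with the inhibitor.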

Streptococcus pneumoniae [15] = assay: Antibacterial activity against Streptococcus pneumoniae M305 overexpressing patA, patB and inactivated patB with single mutation by standardized agar doubling dilution method in presence of 20 ug/ml reserpine efflux pump inhibitor; procedure, shortened: as §3
Streptococcus pneumoniae [16] = assay: Antibacterial activity against Streptococcus pneumoniae M87B overexpressing patA, patB and inactivated patB with single mutation by standardized agar doubling dilution method in presence of 20 ug/ml reserpine efflux pump inhibitor; procedure, shortened: as §4
Streptococcus pneumoniae [17] = assay: Antibacterial activity against Streptococcus pneumoniae M311B overexpressing patA, patB and inactivated patB with single mutation by standardized agar doubling dilution method in presence of 20 ug/ml reserpine efflux pump inhibitor; procedure, shortened: as §3
Streptococcus pneumoniae [18] = assay: Antibacterial activity against fluoroquinolone-resistant Streptococcus pneumoniae M100 FQ-R overexpressing patA, patB by standardized agar doubling dilution method in presence of 20 ug/ml reserpine efflux pump inhibitor; procedure, shortened: as §1
Streptococcus pneumoniae [19] = assay: Antibacterial activity against Streptococcus pneumoniae M300 overexpressing patA, patB and inactivated patA with single mutation by standardized agar doubling dilution method in presence of 20 ug/ml reserpine efflux pump inhibitor; procedure, shortened: as §3
Streptococcus pneumoniae [20] = assay: Antibacterial activity against Streptococcus pneumoniae M303 overexpressing patA, patB and inactivated patA with single mutation by standardized agar doubling dilution method in presence of 20 ug/ml reserpine efflux pump inhibitor; procedure, shortened: as §3
Streptococcus pneumoniae [21] = assay: Antibacterial activity against Streptococcus pneumoniae M305 overexpressing patA, patB and inactivated patB with single mutation by standardized agar doubling dilution method in presence of 50 uM sodium orthovanadate efflux pump inhibitor; procedure, shortened: as §3
Streptococcus pneumoniae [22] = assay: Antibacterial activity against fluoroquinolone, dye-resistant Streptococcus pneumoniae M87 overexpressing patA, patB by standardized agar doubling dilution method in presence of 50 uM sodium orthovanadate efflux pump inhibitor
Procedure, shortened: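 MIC by agar doubling dilution following BSAC guidelines. Strains grown in brain heart infusion broth 24 h at 37°C in 5% CO2. Where an efflux pump inhibitor applies, MIC redetermined with reserpine at 20 μg/ml or sodium orthovanadate at 50 μM. Synergy taken as a fall in MIC of ≥2 dilutions with inhibitor present. Dye resistance defined relative to R6 (both dyes ≥2 dilutions higher).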

Streptococcus pneumoniae [23] = assay: Antibacterial activity against fluoroquinolone-resistant Streptococcus pneumoniae M83 FQ-R overexpressing patA, patB by standardized agar doubling dilution method in presence of 50 uM sodium orthovanadate efflux pump inhibitor; procedure, shortened: as §1
Streptococcus pneumoniae [24] = assay: Antibacterial activity against Streptococcus pneumoniae M306 overexpressing patA, patB and inactivated patB with single mutation by standardized agar doubling dilution method in presence of 50 uM sodium orthovanadate efflux pump inhibitor; procedure, shortened: as §3
Streptococcus pneumoniae [25] = assay: Antibacterial activity against Streptococcus pneumoniae M315 overexpressing patA, patB and inactivated patA with single mutation by standardized agar doubling dilution method in presence of 50 uM sodium orthovanadate efflux pump inhibitor
Procedure, shortened: (§5)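 MICs were determined by BSAC agar doubling dilution in the presence of sodium orthovanadate at 50 μM. Cultures were grown in BHI broth for 24 h at 37°C in 5% CO2, with R6 as control. Synergy was defined as an MIC reduction of ≥2 dilutions with the inhibitor present.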

Streptococcus pneumoniae [26] = assay: Antibacterial activity against Streptococcus pneumoniae M55B overexpressing patA, patB and inactivated patB with single mutation by standardized agar doubling dilution method in presence of 50 uM sodium orthovanadate efflux pump inhibitor; procedure, shortened: as §5
Streptococcus pneumoniae [27] = assay: Antibacterial activity against Streptococcus pneumoniae M46B overexpressing patA, patB and inactivated patB with single mutation by standardized agar doubling dilution method in presence of 50 uM sodium orthovanadate efflux pump inhibitor; procedure, shortened: as §5

Row | SMILES | MIC (Streptococcus pneumoniae [1]) [µg/mL] | MIC (Streptococcus pneumoniae [2]) [µg/mL] | MIC (Streptococcus pneumoniae [3]) [µg/mL] | MIC (Streptococcus pneumoniae [4]) [µg/mL] | MIC (Streptococcus pneumoniae [5]) [µg/mL] | MIC (Streptococcus pneumoniae [6]) [µg/mL] | MIC (Streptococcus pneumoniae [7]) [µg/mL] | MIC (Streptococcus pneumoniae [8]) [µg/mL] | MIC (Streptococcus pneumoniae [9]) [µg/mL] | MIC (Streptococcus pneumoniae [10]) [µg/mL] | MIC (Streptococcus pneumoniae [11]) [µg/mL] | MIC (Streptococcus pneumoniae [12]) [µg/mL] | MIC (Streptococcus pneumoniae [13]) [µg/mL] | MIC (Streptococcus pneumoniae [14]) [µg/mL] | MIC (Streptococcus pneumoniae [15]) [µg/mL] | MIC (Streptococcus pneumoniae [16]) [µg/mL] | MIC (Streptococcus pneumoniae [17]) [µg/mL] | MIC (Streptococcus pneumoniae [18]) [µg/mL] | MIC (Streptococcus pneumoniae [19]) [µg/mL] | MIC (Streptococcus pneumoniae [20]) [µg/mL] | other results
1 | CC[n+]1c(-c2ccccc2)c2cc(N)ccc2c2ccc(N)cc21.[Br-] [HOMIDIUM BROMIDE] | 0.3 | 0.3 | 0.5 | 0.5 | 0.5 | 16 | 8 | 0.5 | 0.5 | 0.5 | 0.5 | 16 | 0.5 | 0.5 | 0.5 | 0.5 | 0.5 | 0.25 | 0.5 | 0.5 | MIC (Streptococcus pneumoniae [21]): 0.25 µg/mL; MIC (Streptococcus pneumoniae [22]): 1 µg/mL; MIC (Streptococcus pneumoniae [23]): 4 µg/mL; MIC (Streptococcus pneumoniae [24]): 0.5 µg/mL; MIC (Streptococcus pneumoniae [25]): 0.25 µg/mL; MIC (Streptococcus pneumoniae [26]): 0.5 µg/mL; MIC (Streptococcus pneumoniae [27]): 0.5 µg/mL
2 | O=C(O)c1cn(C2CC2)c2cc(N3CCNCC3)c(F)cc2c1=O [CIPROFLOXACIN] | 1 | 1 | 1 (≈ 3.02 µM) | 4 (≈ 12.1 µM) | 1 (≈ 3.02 µM) | 4 (≈ 12.1 µM) | 64 (≈ 193 µM) | 16 (≈ 48.3 µM) | 16 (≈ 48.3 µM) | 4 (≈ 12.1 µM) | 2 (≈ 6.04 µM) | 0.25 (≈ 0.754 µM) | 8 | 1 | 8 | 8 | 4 | 2 | 2 | 1 | MIC (Streptococcus pneumoniae [21]): 8 µg/mL; MIC (Streptococcus pneumoniae [22]): 16 µg/mL; MIC (Streptococcus pneumoniae [23]): 1 µg/mL; MIC (Streptococcus pneumoniae [24]): 4 µg/mL; MIC (Streptococcus pneumoniae [25]): 0.12 µg/mL; MIC (Streptococcus pneumoniae [26]): 2 µg/mL; MIC (Streptococcus pneumoniae [27]): 0.12 µg/mL
